From ChEMBL document CHEMBL1157514, “3-Alkenyl-2-azetidinones as fatty acid amide hydrolase inhibitors” (Bioorg Med Chem Lett, 2008)
Active and inactive are the calls of the source. The rule behind the calls is not given here.

What was measured:
[1] = molecular target: T1, Monoglyceride lipase (Homo sapiens) (UniProt Q99685); experiment: Inhibition of human MGL expressed in Escherichia coli at 1 mM
T1 sequence (whole entry): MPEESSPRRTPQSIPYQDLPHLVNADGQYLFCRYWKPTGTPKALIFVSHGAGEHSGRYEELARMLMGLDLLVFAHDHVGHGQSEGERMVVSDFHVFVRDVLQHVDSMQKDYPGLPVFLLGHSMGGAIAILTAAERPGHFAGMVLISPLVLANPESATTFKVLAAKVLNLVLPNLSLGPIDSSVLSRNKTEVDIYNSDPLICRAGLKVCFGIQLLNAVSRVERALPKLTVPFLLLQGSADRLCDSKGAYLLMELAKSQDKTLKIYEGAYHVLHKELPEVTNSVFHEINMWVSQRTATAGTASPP
In short: (§1)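 Human MGL expressed in E. coli was run in Tris-HCl pH 8 with [3H]-oleoylglycerol (50,000 dpm; 10 µM final) as substrate. Otherwise the radiometric hydrolysis protocol was similar: compound or DMSO, chloroform–methanol quench, scintillation counting of the aqueous phase, and subtraction of buffer-only blanks.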

[2] = molecular target: T2, Fatty-acid amide hydrolase 1 (Homo sapiens) (UniProt O00519); experiment: Inhibition of human FAAH expressed in Escherichia coli at 1 mM
T2 sequence (whole entry): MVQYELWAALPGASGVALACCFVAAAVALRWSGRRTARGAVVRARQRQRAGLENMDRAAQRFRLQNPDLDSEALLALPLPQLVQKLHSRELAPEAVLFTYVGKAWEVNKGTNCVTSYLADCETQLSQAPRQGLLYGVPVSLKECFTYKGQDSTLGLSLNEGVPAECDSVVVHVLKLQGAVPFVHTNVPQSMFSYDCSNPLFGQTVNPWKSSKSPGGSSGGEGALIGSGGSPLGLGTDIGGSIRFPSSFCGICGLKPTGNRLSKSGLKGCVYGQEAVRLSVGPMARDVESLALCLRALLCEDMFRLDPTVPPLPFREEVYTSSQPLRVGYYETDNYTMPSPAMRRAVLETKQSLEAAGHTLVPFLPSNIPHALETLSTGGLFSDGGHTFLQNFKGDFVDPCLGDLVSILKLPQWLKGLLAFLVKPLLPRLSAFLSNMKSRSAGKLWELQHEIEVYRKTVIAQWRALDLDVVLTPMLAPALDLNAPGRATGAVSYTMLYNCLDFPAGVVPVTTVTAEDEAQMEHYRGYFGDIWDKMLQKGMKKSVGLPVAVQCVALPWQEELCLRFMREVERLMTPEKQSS
In short: (§2)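 Human FAAH expressed in E. coli, in Tris-HCl pH 7.4, was added on ice to compound or DMSO. [3H]-AEA was added (50,000 dpm; 2 µM final) in Tris-HCl with 0.1% BSA, then incubated 10 min at 37 °C. The reaction was stopped on ice with cold MeOH–CHCl3 (1:1) and centrifuged. [3H]-ethanolamine in the aqueous phase was counted by liquid scintillation, with no-enzyme blanks subtracted.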

[3] = molecular target: T3, Pancreatic elastase (Sus scrofa) (UniProt P08419+P00772); experiment: Inhibition of pig pancreatic elastase at 2.5 mM; assay type: protein assay
Homo sapiens = species: Homo sapiens; experiment: Selectivity ratio of IC50 for human FAAH over IC50 for human MGL
[4] = molecular target: T3, Pancreatic elastase (Sus scrofa); experiment: Inhibition of pig pancreatic elastase at 0.1 mM; assay type: protein assay
[5] = molecular target: T3, Pancreatic elastase (Sus scrofa); experiment: Inhibition of pig pancreatic elastase at 10 mM; assay type: protein assay
[6] = molecular target: T3, Pancreatic elastase (Sus scrofa); experiment: Inhibition of pig pancreatic elastase at 5 mM; assay type: protein assay
[7] = molecular target: T4, Fatty-acid amide hydrolase 1 (Homo sapiens, UniProt O00519); experiment: Inhibition of human FAAH expressed in Escherichia coli; in short: as §2
T4 sequence (O00519 whole entry): T2 sequence (whole entry)

Monoglyceride lipase = molecular target: T5, Monoglyceride lipase (Homo sapiens, UniProt Q99685); experiment: Inhibition of human MGL expressed in Escherichia coli; in short: as §1
T5 sequence (Q99685 whole entry): T1 sequence (whole entry)

[8] = Inhibition of penicillin-binding protein 2x assessed as residual activity
In short: (§3)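 Compound (100 µM) was incubated with PBP (0.8–2.5 µM) for 16 h at 30 °C in 50 mM sodium phosphate pH 7 with 5% DMF; PBP2a and PBP5 also had 0.5 M NaCl. Free PBP was then labelled with 25 µM fluorescein-ampicillin for 45 min and the reaction stopped with SDS-PAGE loading buffer. Gel fluorescence was quantified, background subtracted, and residual activity given as % of initial (triplicate).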

[9] = Inhibition of penicillin-binding protein 5 assessed as residual activity at 100 uM after 16 hrs by SDS-PAGE; in short: as §3
[10] = Inhibition of penicillin-binding protein R39 assessed as residual activity; in short: as §3
[11] = molecular target: T3, Pancreatic elastase (Sus scrofa); experiment: Inhibition of pig pancreatic elastase at 100 uM; assay type: protein assay
[12] = Inhibition of penicillin-binding protein 2a assessed as residual activity at 100 uM after 16 hrs by SDS-PAGE; in short: as §3

Compound | inhibition [1] [%] | inhibition [2] [%] | IC50 [7] [µM] | other results
C=CCC1CN([Si](C)(C)C(C)(C)C)C1=O (racemic) | 77.5 | 43.6 | – | –
C=CCCCC1CNC1=O (racemic) | 54.9 | 80.9 | – | –
C=CCCC1CN([Si](C)(C)C(C)(C)C)C1=O (racemic) | 69.9 | 49.5 | – | –
C=CCC1CNC1=O (racemic) | 15.6 | 56.6 | – | –
C=CCCCC1CN(C(=O)CCC=C)C1=O (racemic) | 62.1 | 101 | 4.5 | Activity [3]: inactive; Ratio IC50 (Homo sapiens): 146; Activity [4]: inactive; Activity [5]: inactive; Activity [6]: inactive; IC50 (Monoglyceride lipase): 657 µM
C=CCCC1CNC1=O (racemic) | 8.1 | 48 | – | –
C=CCCC(=O)N1CC(CCC=C)C1=O (racemic) | 58.1 | 103 | 21.9 | Activity [3]: inactive; Ratio IC50 (Homo sapiens): 37; Activity [4]: inactive; Activity [5]: inactive; Activity [6]: inactive; IC50 (Monoglyceride lipase): 817 µM
C=CCCCC1CN([Si](C)(C)C(C)(C)C)C1=O (racemic) | 54.9 | 76.9 | – | –
C=CCCC(=O)N1CC(CC=C)C1=O (racemic) | 46.4 | 96.5 | 61.8 | Activity [8]: 108%; Activity [9]: 104%; Activity [10]: 73%; Activity [11]: Active; Activity [12]: 87%
C=CCCCC1(CCCC=C)CNC1=O | 36.3 | 80.5 | 259 | –
C=CCCCC1(CCCC=C)CN([Si](C)(C)C(C)(C)C)C1=O | 10.3 | 25.2 | – | –
